Lmaj promast: reduces viability of Leishmania major promastigotes. resazurin fluorescence viability. 200,000 compounds, 9% hits. inhibition, % at 10 µM; in the data active means inhibition above about 50%;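 further: promastigotes grown with compound for 44 hours at 28 °C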
HCT116 bCat-KO: beta-catenin-lacking colon tumor cell growth suppression. HCT116 beta-catenin knockout viability, CellTiter-Glo, 60 h; hits give low values. viability, % at 10 µM. AID 818. 140,000 compounds, 1.5% hits;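 active means viability at or under a set limit, the compound median less 4 SD, cut at about 6% in these data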
TNAP act hiacc: TNAP (human) activation, high acceptor; 200,000 tested, under 10 active; purified TNAP, CDP-star luminescence, 1 M DEA, 30 min; hits give high values; 0 = EDTA background, 1 = DMSO-only activity; activation factor at 20 µM;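 active means activation factor at least 2 at 20 µM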
Target sequence (P05186 whole entry, looked up): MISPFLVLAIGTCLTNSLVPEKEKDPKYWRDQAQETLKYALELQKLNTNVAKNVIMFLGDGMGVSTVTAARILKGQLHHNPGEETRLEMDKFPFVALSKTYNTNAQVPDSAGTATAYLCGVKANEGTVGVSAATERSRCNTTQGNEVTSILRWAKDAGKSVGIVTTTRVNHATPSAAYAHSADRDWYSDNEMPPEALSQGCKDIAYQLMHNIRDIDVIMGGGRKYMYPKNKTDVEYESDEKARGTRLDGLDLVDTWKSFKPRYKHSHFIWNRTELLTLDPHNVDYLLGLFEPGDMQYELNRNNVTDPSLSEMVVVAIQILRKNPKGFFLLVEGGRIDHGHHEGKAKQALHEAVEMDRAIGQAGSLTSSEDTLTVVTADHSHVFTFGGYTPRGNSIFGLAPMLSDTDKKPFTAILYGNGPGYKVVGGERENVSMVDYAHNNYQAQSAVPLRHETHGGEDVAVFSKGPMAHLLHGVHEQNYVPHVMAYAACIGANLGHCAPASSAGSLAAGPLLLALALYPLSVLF
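Measured by: Luminescent substrate turnover signal | Test system: Human TNAP | Input: TNAP 1/800 final | Dosing: 20 µM single point | Schedule: 30 min, room temperature | Controls: EDTA wells as negative control, DMSO wells as positive control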
TNAP inh no acc: inhibitors of human TNAP without phosphate acceptor; P05186; purified TNAP, CDP-star luminescence, 30 min; inhibition, % at 20 µM; 200,000 compounds, 0.26% hits; AID 1012;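 active means tissue-nonspecific alkaline phosphatase inhibition above about 50% at 20 µM in the single-dose screen, limit read from the data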
PTEN del growth: growth suppressors of cells with PTEN tumor suppressor deletion | HCT116 PTEN-null viability, CellTiter-Glo, 60 h; hits give low values | viability, % at 10 µM | 140,000 compounds, 1.2% hits | AID 827;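 active means viability at or below a set limit, 4 SD under the median of all tested compounds, cut at about 3.7% in these data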;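 further: PTEN knockout HCT116 line with beta catenin targeted HCT116 as companion control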
TNAP inh hi DEA: TNAP (human) inhibition, high acceptor | 200,000 compounds, 0.03% hits | AID 1135 | P05186 | inhibition, % at 20 µM | purified TNAP, CDP-star luminescence, 1 M DEA;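 active means over 50% inhibition of tissue-nonspecific alkaline phosphatase at 20 µM in the single-dose screen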
Large screens that a line does not name were inactive. Sampled rows, rich in hits. Any-hit rate of the full collection: about 9.6%.

COc1ccc(-c2cc(C(=O)Nc3nc4ccccc4s3)c3ccccc3n2)cc1OC	Lmaj promast 98
CCc1nnc(NC(=O)CCC(=O)NCCc2ccc(OC)c(OC)c2)s1	Lmaj promast 61
Fc1ccc(Oc2cnc3ccccc3n2)cc1	none (no result: HCT116 bCat-KO, PTEN del growth)
Cc1noc(C)c1S(=O)(=O)N(CC(=O)N1CCCC1)c1ccc(C(C)C)cc1	none
COC(=O)[C@@H](NC(=O)O[C@@H]1C(=O)c2ccc(OC)cc2O[C@H]1c1cccc(C(F)(F)F)c1)C(C)C	none
CCOC(=O)c1c(C)oc2cc(Br)c(OC)cc12	none
O=C(CSc1nccc(=O)[nH]1)NCc1ccc(Cl)cc1	none (no result: HCT116 bCat-KO, PTEN del growth)
N=c1c2c(n(Cc3cccc(Cl)c3)c3c1CCC3)CCCC2	Lmaj promast 100
O=C(C1=C[C@H](C2CCCCC2)C[C@H](OCCCCO)O1)N1CCN(Cc2ccccc2)CC1	Lmaj promast 59.0 (no result: HCT116 bCat-KO, PTEN del growth)
Cc1cccc(NC(=O)Cn2c([N+](=O)[O-])cnc2C)c1C	none
COc1ccc(/C=N/NC(=O)c2ccc(COc3ccccc3Cl)o2)c(OC)c1C	Lmaj promast 56
S=C1SCN(Cc2ccccn2)CN1Cc1ccco1	Lmaj promast 79.9
COc1ccc(CN(C)C2CCCCC2)cc1	Lmaj promast 87
COc1cccc(-n2nnc3c(=O)n(CC(=O)N4CCC(Cc5ccccc5)CC4)cnc32)c1	Lmaj promast 94
CC(C)NCC(=O)NC12CC3CC(CC(C3)C1)C2	none
CCOc1cc(/C=C2/C(=O)ON=C2C)ccc1OCc1ccccc1F	Lmaj promast 58
COc1ccc(N=C2C(=O)Nc3ccccc32)cc1	Lmaj promast 100
O=C(NC1CCCCC1)N1CCN(C2CCCCC2)CC1	Lmaj promast 68.3
Cc1cccc(NC(=O)CSc2nnc(NC(=O)c3ccco3)s2)c1	none (no result: HCT116 bCat-KO, PTEN del growth)
O=S(=O)(Cc1cc(NCc2ccccc2)nc(-c2ccccn2)n1)c1ccccc1	none (no result: HCT116 bCat-KO, PTEN del growth)
Cc1ccc(OCC(=O)NC2CCS(=O)(=O)C2)cc1 (stereo not given)	none
Cc1ccc(NC(=O)N2CCN(C/C=C/c3ccccc3)CC2)cc1	none (no result: HCT116 bCat-KO, PTEN del growth)
CC1CCN(c2ncnc3ccccc23)CC1	none
CC(C)N(CC(N)=O)C(=O)c1sc2cc(F)ccc2c1Cl	none (no result: HCT116 bCat-KO, PTEN del growth)
Cc1cc2oc(=O)cc(CN3CCN(C/C=C/c4ccccc4)CC3)c2cc1O	Lmaj promast 100, HCT116 bCat-KO 2.3, PTEN del growth 2.8
COc1cc2cc(CN(C(=O)NC3CCCCC3)C3CCCC3)c(=O)[nH]c2cc1OC	none
O=C(Nc1ccc(S(=O)(=O)N2CCCC2)cc1)c1ccc(CN2CCc3ccccc3C2)cc1	Lmaj promast 90.0
CCc1nnc(NC(=O)c2ccc(S(=O)(=O)N(C)c3ccccc3)cc2)o1	Lmaj promast 82.8 (no result: HCT116 bCat-KO, PTEN del growth)
CCN(CC)c1ccc(N2C(=O)CSC2=S)cc1	TNAP inh no acc 57 (no result: HCT116 bCat-KO, PTEN del growth)
O=C(Nc1nc2ccccc2[nH]1)c1cccs1	none (no result: HCT116 bCat-KO, PTEN del growth)
COc1cc(OC)cc(-c2nnc(Sc3ccc(C=O)cc3[N+](=O)[O-])o2)c1	Lmaj promast 52
O=C(/C=C/c1ccccc1Cl)N1CCN(c2ncccn2)CC1	Lmaj promast 59
Cc1cccc(NC(=S)N(CCCN2CCOCC2)C(C)c2cc3ccccc3o2)c1C (stereo not given)	Lmaj promast 80 (no result: HCT116 bCat-KO, PTEN del growth)
O=C(NC1CCS(=O)(=O)C1)c1cc(-c2ccccc2)nc2ccccc12 (stereo not given)	none (no result: HCT116 bCat-KO, PTEN del growth)
CCOc1cnn(-c2cc(Oc3ccc(C)cc3)ncn2)c(=O)c1Cl	none
COP(=O)(OC)c1nc(-c2ccccc2)oc1N1CCOCC1	Lmaj promast 51.1
Cc1ccc(CN2CCN(/N=C/c3ccc(Cl)c([N+](=O)[O-])c3)CC2)cc1	Lmaj promast 95 (no result: HCT116 bCat-KO, PTEN del growth)
C/C(=N\NC(=O)c1ccc(C)cc1C)c1ccc(-n2ccnc2)cc1	Lmaj promast 78.8
Nc1nnc(CCCCCc2nnc(N)s2)s1	none (no result: HCT116 bCat-KO, PTEN del growth)
CCN1CCCC1CNC(=O)CSCc1nc(-c2ccccc2C)oc1C (stereo not given)	Lmaj promast 98.9
CNC(=S)NNC(=O)c1ccccc1F	none (no result: HCT116 bCat-KO, PTEN del growth)
O=C(CCl)N(c1ccccc1)C1CCCCC1	Lmaj promast 89 (no result: HCT116 bCat-KO, PTEN del growth)
CCCS(=O)(=O)N1CCCC(C(=O)NCC(OC)OC)C1 (stereo not given)	none (no result: HCT116 bCat-KO, PTEN del growth)
O=C(Cc1ccc(Cl)cc1)Nc1cccc(S(=O)(=O)Nc2ccccc2F)c1	Lmaj promast 69
CCc1ccc(NC(=O)C(C)OC(=O)c2ccc(NS(=O)(=O)c3ccc(C)c([N+](=O)[O-])c3)cc2)cc1 (stereo not given)	Lmaj promast 64
CN(C)c1ccc(C=Nc2ccccc2)cc1	none
COc1ccc(C(=O)C[n+]2cn(C(F)F)c3ccccc32)c(F)c1	none (no result: HCT116 bCat-KO, PTEN del growth)
CC(C)(C)C(=O)c1sc2nc(-c3cccs3)cc(C(F)(F)F)c2c1N	Lmaj promast 54
O=C(C1CC(c2ccc(F)cc2)=NO1)N1CCN(Cc2ccccc2)CC1 (stereo not given)	Lmaj promast 89
CCN=c1sc(C(=O)OC)cc(=O)n1CC	none
CC(=C1C(=O)c2ccccc2C1=O)N1CCN(Cc2ccccc2)CC1	none
CCOC(=O)c1cc(-c2ccc(OC)cc2)nc2c1c(C)nn2CCC(N)=S	none (no result: HCT116 bCat-KO, PTEN del growth)
CCOc1ccc(NC(=O)N(C2CCCCC2)C(C)c2cccnc2)cc1 (stereo not given)	Lmaj promast 87
Cc1ccc(S(=O)(=O)N2CCOCC2)cc1C(=O)N1c2ccccc2Sc2ccccc21	Lmaj promast 99.0
CCOc1ccc(NC(=O)N(C2CCCCC2)C(C)c2ccncc2)cc1 (stereo not given)	none
CN(c1ccc([N+](=O)[O-])cc1C(N)=O)C1CCCCC1	none (no result: HCT116 bCat-KO, PTEN del growth)
CCOC(=O)C1(Cc2ccccc2C(F)(F)F)CCN(CCCn2cccn2)CC1	Lmaj promast 88 (no result: HCT116 bCat-KO, PTEN del growth)
O=C1C2=C(NC(=S)NC2c2ccc(Cl)cc2)NC(c2ccc(Cl)cc2)N1c1ccc(Cl)cc1 (stereo not given)	Lmaj promast 100
C/C(=N/NC(=O)c1ccc(C)nc1)c1ccc2c(c1)CCCC2	none (no result: HCT116 bCat-KO, PTEN del growth)
O=[N+]([O-])c1cc(CN2CCC(O)CC2)ccc1Cl	none (no result: HCT116 bCat-KO, PTEN del growth)
Cc1ccc(-c2nnc(-c3ccc4c(c3)OCO4)o2)cc1	none (no result: HCT116 bCat-KO, PTEN del growth)
Cc1cccc(OCc2nnc(SCC(=O)O)n2Cc2ccccc2)c1	none (no result: HCT116 bCat-KO, PTEN del growth)

Bioassay records deposited in PubChem by several laboratories.
